Assay [1] in a line: Antioxidant activity assessed as superoxide radical scavenging activity at 200 ug/ml. The class given is functional. The procedure, abridged:
(§1)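 Superoxide was generated enzymatically by xanthine with xanthine oxidase (0.04 U) and nitroblue tetrazolium in 100 mM phosphate buffer, pH 8.2, with or without test agent. Mixtures were incubated at 37 °C for 30 min and stopped with glacial acetic acid. Formazan formation was measured spectrophotometrically.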

The test system of assay [2] is Rattus norvegicus. The assay can be described thus: Antidyslipidemic activity against triton-induced hyperlipidemia in Charles Foster rat assessed as reduction in total cholesterol level at 100 mg/kg, po after 18 hrs relative to control.
For assay [3], the system named is Rattus norvegicus. Kind of assay: Antidyslipidemic activity against triton-induced hyperlipidemia in Charles Foster rat assessed as reduction in plasma phospholipid level at 100 mg/kg, po after 18 hrs relative to control. Format: functional. More on the design: scale not given: the % may be the effect or the level left. The procedure, abridged:
(§2)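 Adult male Charles Foster rats (200–225 g) were given Triton WR-1339 400 mg/kg i.p. Test agent was suspended in 0.2% w/v gum acacia in water and dosed orally at the same time. There were five rats per group, and controls received vehicle. At 18 h, retro-orbital blood was taken into EDTA and centrifuged at 2500g, 4 °C, 10 min. Plasma was diluted 1:3 in saline, and lipids were measured by standard enzymatic kits.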

A short description of assay [4]: Antioxidant activity assessed as inhibition of microsomal lipid peroxidation at 100 ug/mL. Format: functional. More on the design: scale not given: the % may be the effect or the level left. In outline: (§3)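 Inhibition of lipid peroxidation in microsomal fractions, sonicated in phosphate buffer, was read out as nmol MDA formed/h/mg protein.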
Assay [5] deals with Rattus norvegicus. Kind of assay: Antidyslipidemic activity against triton-induced hyperlipidemia in Charles Foster rat assessed as reduction in plasma triglyceride level at 100 mg/kg, po after 18 hrs relative to control. Format: functional. More on the design: scale not given: the % may be the effect or the level left. In outline: as §2
Assay [6] can be described thus: Antioxidant activity assessed as superoxide radical scavenging activity at 100 ug/ml. Format: functional. The procedure, abridged: as §1
Assay [7] in a line: Antioxidant activity assessed as inhibition of microsomal lipid peroxidation at 200 ug/mL. The class given is functional. More on the design: scale not given: the % may be the effect or the level left. The procedure, abridged: as §3
In assay [8] the test system is Rattus norvegicus. The assay can be described thus: Antidyslipidemic activity against triton-induced inhibition of post heparin lipolytic activity in Charles Foster rat at 100 mg/kg, po after 18 hrs. Format: functional. More on the design: scale not given: the % may be the effect or the level left. In outline: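 Triton WR-1339 hyperlipidemia model in male Charles Foster rats (200–225 g): 400 mg/kg i.p. triton plus oral test agent in gum acacia suspension, with five rats per group. After 18 h, post-heparin lipolytic activity was determined by the Wing and Robinson method on plasma, using spectrophotometry and an auto-analyzer.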

Assay [9] can be described thus: Antioxidant activity assessed as hydroxyl radical scavenging activity at 100 ug/ml. Format: functional.
The nature of assay [10]: Antioxidant activity assessed as hydroxyl radical scavenging activity at 200 ug/ml. Format: functional.

In the case of `CCOC(=O)C1=C(C)N(c2ccc(F)cc2)C=CC1c1ccccc1` (centres undefined), the Activity was -42.5% in assay [1]; 15.3% in assay [3]; -28.5% in [4]; 13.6% in [5]; -25.7% in assay [6]; -35.8% in [7]. Further, the Activity in assay [8] is 8.1%; in assay [9] it was -10.9%; in assay [10] it was -25.5%. For the same compound, in [2], the total cholesterol lowering came to 17%.
For the compound `COC(=O)C1=C(C)N(c2ccc(OC)cc2)C=C(C)C1c1ccccc1` (centres undefined), the Activity in assay [1] is -34.7%; in [3], 15.3%; in assay [4], -14.7%; in [5] it was 20.7%; in assay [6], -19.8%; in assay [7] it was -28.9%. Besides, the Activity in assay [8] was 14.7%; in assay [9], -13.9%; in assay [10], -22.6%. Further, the total cholesterol lowering in assay [2] is 15%.
`CC1=C(C(=O)OC(C)(C)C)C(c2ccccc2)C=CN1c1ccc(Cl)cc1` (centres undefined): the Activity in assay [1] is -48%; in assay [3] it was 13.5%; in [4], -18.5%; in [5] it was 11.5%; in [6], -24.5%; in [7], -26.6%. The Activity is 8.9% in assay [8], -19.2% in [9] and -34.6% in assay [10]. Further, in assay [2], the total cholesterol lowering is 15.5%.
Regarding `OC[C@@H](O)[C@@H](O)[C@H](O)[C@H](O)CO`, the Activity was -31.2% in assay [9] and -44.5% in assay [10].
For `COC(=O)C1=C(C)N(c2ccccc2)C=CC1c1ccc(OC)cc1` (centres undefined), the Activity was -44.8% in [1]; 18.7% in [3]; -17.6% in [4]; 18.7% in [5]; -29.8% in assay [6]; -30.3% in assay [7]. Besides, the results for the Activity in [8], in assay [9] and in assay [10] were 9.8%, -18.3% and -27.7%, respectively. The total cholesterol lowering in assay [2] is reported as 18.1%.
Turning to `CCOC(=O)C1=C(C)N(c2ccccc2)C=CC1c1ccccc1[N+](=O)[O-]` (centres undefined), the Activity in assay [1] was -33.6%; in assay [3], 5.7%; in assay [4], -19.2%; in assay [5], 10.5%; in [6] it was -20.6%; in assay [7], -25.1%. In addition, the values for the Activity in assay [8], in assay [9] and in assay [10] were 12.3%, -11.5% and -26.9%, respectively. Moreover, the total cholesterol lowering in assay [2] is recorded as 14%.
In the case of `Cc1ccc(C)c(OCCCC(C)(C)C(=O)O)c1` [GEMFIBROZIL], in assay [2], the total cholesterol lowering is reported as 37.1%. The Activity turned out to be 39.1% in assay [3], 36.1% in [5] and 34.2% in [8].
For the compound `COC(=O)C1=C(C)N(c2ccccc2)C=CC1c1ccccc1` (centres undefined), the Activity in [1] is -43%; in assay [3], 21.3%; in [4], -21.5%; in assay [5], 18.7%; in assay [6], -25.9%; in [7], -37.3%. Besides, the Activity in assay [8] was 10.9%; in [9] it was -26.9%; in [10] it was -23%. In assay [2], the total cholesterol lowering is listed as 24.8%.
For the compound `Cc1c(C)c2c(c(C)c1O)CC[C@@](C)(CCC[C@H](C)CCC[C@H](C)CCCC(C)C)O2`, the Activity is -43.9% in assay [4] and -52.1% in assay [7].
Take `CCOC(=O)C1=C(C)N(c2ccc(Br)cc2)C=CC1c1ccccc1` (centres undefined): the Activity in assay [1] was -28.4%; in assay [3], 12.5%; in assay [4], -20.7%; in [5], 12.1%; in [6] it was -18.7%; in assay [7] it was -32.1%. Further, the Activity in assay [8] is 12%; in assay [9], -14.8%; in assay [10] it was -35.7%. Also, in assay [2], the total cholesterol lowering is 18.3%.
On to `CCOC(=O)C1=C(C)N(c2ccccc2)C=CC1c1ccccc1` (centres undefined), for which the Activity in assay [1] was -34%; in [3], 28.5%; in assay [4], -19.9%; in assay [5], 25.3%; in assay [6], -21.5%; in [7], -37.1%. For the same compound, the Activity in assay [8] was 16.3%; in assay [9] it was -13.8%; in [10], -29.3%. For the same compound, the total cholesterol lowering in assay [2] is 21.9%.
As for `COC(=O)C1=C(C)N(c2cccc(Cl)c2)C=C(C)C1c1ccccc1` (centres undefined), the Activity is -35.3% in [1]; 13.4% in assay [3]; -16.2% in assay [4]; 8.9% in assay [5]; -21.3% in [6]; -22.8% in [7]. Further, the Activity is 13.9% in assay [8], -12% in assay [9] and -23% in [10]. In [2], the total cholesterol lowering came out at 12.2%.
Take `COC(=O)C1=C(C)N(c2ccccc2)C=C(C)C1c1ccccc1` (centres undefined): the Activity in [1] was -48%; in assay [3] it was 11%; in assay [4], -22.7%; in [5], 8.1%; in [6] it was -21.1%; in assay [7] it was -37.4%. Also, the Activity is 8.4% in assay [8], -14.1% in [9] and -33.1% in assay [10]. The total cholesterol lowering in assay [2] is 11%.
Turning to `CCOC(=O)C1=C(C)N(c2ccc(Cl)cc2)C=CC1c1ccccc1` (centres undefined), the Activity in assay [1] was -37.4%; in assay [3], 16.5%; in assay [5] it was 9.8%; in [6], -19.1%; in [7] it was -34.4%; in [8], 8.3%. The Activity in assay [9] was -20.8%; in [10], -31.1%. Further, the total cholesterol lowering in assay [2] came out at 16%.
With `CCOC(=O)C1=C(C)N(c2ccc(C)cc2)C=CC1c1ccccc1` (centres undefined), the Activity was -35.8% in assay [1]; 23.7% in assay [3]; -23.5% in [4]; 21.2% in [5]; -22.9% in [6]; -38.4% in assay [7]. The Activity in assay [8] was 24.9%; in assay [9], -20.7%; in [10], -32.7%. For the same compound, the total cholesterol lowering in assay [2] is given as 18.7%.
As to `COC(=O)C1=C(C)N(c2cccc(C)c2C)C=C(C)C1c1ccccc1` (centres undefined), the Activity in assay [1] was -32.2%; in [3], 23.9%; in assay [4] it was -22.7%; in assay [5], 25.7%; in assay [6] it was -23.6%; in assay [7], -33.1%. Besides, the Activity is 23.7% in [8], -19.7% in assay [9] and -29.3% in assay [10]. Also, the total cholesterol lowering in assay [2] is recorded as 24.1%.
Regarding `Oc1ncnc2[nH]ncc12`, the results for the Activity in [1] and in [6] were -77.5% and -66.4%, respectively.
Consider `CC1=C(C(=O)OC(C)(C)C)C(c2ccccc2)C=CN1c1ccccc1` (centres undefined), for which the Activity in [1] is -52.9%; in [3] it was 12.8%; in assay [4] it was -35.7%; in assay [5] it was 11%; in assay [6], -30.7%; in assay [7], -42.1%. Further, the Activity was 8.4% in assay [8], -23.1% in [9] and -37.1% in assay [10]. Also, the total cholesterol lowering in [2] was determined as 11.5%.

The values are drawn from ChEMBL document CHEMBL1154745, “Synthesis and biological evaluation of N-aryl-1,4-dihydropyridines as novel antidyslipidemic and antioxidant agents” (2010).
